Results gathered from unrelated publications.
Each line is one published result; the experiments were not run side by side.
SLC6A2: Sodium-dependent noradrenaline transporter (SLC6A2, Homo sapiens, UniProt P23975)
FPR1: fMet-Leu-Phe receptor (FPR1, Homo sapiens, UniProt P21462)
MC4R: Melanocortin receptor 4 (MC4R, Homo sapiens, UniProt P32245)
DNA dC->dU-editing enzyme APOBEC-3B: DNA dC->dU-editing enzyme APOBEC-3B (Homo sapiens, UniProt Q9UH17)
NQO2: Ribosyldihydronicotinamide dehydrogenase [quinone] (NQO2, Homo sapiens, UniProt P16083)
CYSLTR1: Cysteinyl leukotriene receptor 1 (CYSLTR1, Homo sapiens, UniProt Q9Y271)

| SMILES | target | assay | test system | setting | inhibition [%] |
| --- | --- | --- | --- | --- | --- |
| Clc1ccc(C(c2ccccc2)c2nnnn2CCCCN2CCN(CC=Cc3ccccc3)CC2)cc1 (centres unmarked) | SLC6A2 | transporter uptake, inhibitor | HEK293 | 1 µM | 50.4 |
| COc1ccccc1-c1c(C(F)(F)F)oc2cc(OC(=O)C(C)C)ccc2c1=O | FPR1 | calcium signal, antagonist | – | 50 µM | 100 |
| Clc1ccc(C(c2ccccc2)c2nnnn2CCCN2CCC(CCCc3ccccc3)CC2)cc1 (centres unmarked) | SLC6A2 | transporter uptake, inhibitor | HEK293 | 1 µM | 72.8 |
| CNC(=O)c1cc(Oc2ccc(NC(=O)Nc3ccc(Cl)c(C(F)(F)F)c3)cc2)ccn1 | Serine/threonine-protein kinase Chk2 (CHEK2, Homo sapiens, UniProt O96017, R145W) | enzyme activity, inhibitor | – | 10 µM | 0 |
| CC(=O)N[C@H]1CSSC[C@@H](C(=O)N[C@H](Cc2c[nH]c3ccccc23)C(N)=O)NC(=O)[C@H](Cc2ccccc2)NC(=O)[C@H](CCCNC(=N)N)NC1=O | MC4R | ligand displacement, radioligand | – | 10 µM, 40 min | 0 |
| Fc1ccc(C(c2ccc(F)cc2)c2nnnn2CCCCN2CCN(CCCc3ccccc3)CC2)cc1 | SLC6A2 | transporter uptake, inhibitor | HEK293 | 1 µM | 86.4 |
| CC/C(=N\NC(=O)NCc1cccc(O)c1)c1ccc(O)c(C)c1O | Fibroblast growth factor receptor 4 (FGFR4, Homo sapiens, UniProt P22455, N535K) | enzyme activity, inhibitor | – | 0.1 µM | 3.1 |
| O=c1c(-c2ccc(O)cc2)coc2c(OC3OC(CO)C(O)C(O)C3O)c(O)ccc12 (centres unmarked) | DNA dC->dU-editing enzyme APOBEC-3B | enzyme activity, inhibitor, fluorescence | – | 100 µM | 37.5 |
| Clc1ccc(C(c2ccc(Cl)cc2)c2nnnn2CCCCN2CCN(CCCc3ccccc3)CC2)cc1 | SLC6A2 | transporter uptake, inhibitor | HEK293 | 1 µM | 21.3 |
| COc1ccccc1-c1c(C(F)(F)F)oc2cc(OC(=O)C3CC3)ccc2c1=O | FPR1 | calcium signal, antagonist | – | 50 µM | 100 |
| Fc1ccc(C(c2ccc(F)cc2)c2nnnn2CCCCN2CCC(Cc3ccc(Cl)c(Cl)c3)CC2)cc1 | SLC6A2 | transporter uptake, inhibitor | HEK293 | 1 µM | 75.9 |
| Cc1c(COc2c(F)cc(F)cc2F)c2c(n1C)C(=O)C=C(NCCCN(C)C)C2=O | NQO2 | enzyme activity, inhibitor | – | 1 µM | 98 |
| CCN(Cc1ccccc1C(F)(F)F)C(=O)C1CCN(S(=O)(=O)c2ccc3[nH]ncc3c2)CC1 | CYSLTR1 | ligand displacement, radioligand | – | 10 µM | 38 |
| O=C(c1ccc(F)cc1)N(Cc1ccccc1)C1CCCCC1 | CYSLTR1 | ligand displacement | – | 10 µM | -7 |
| Clc1ccc(C(c2ccccc2)c2nnnn2CCCCN2CCC(CCCc3ccccc3)CC2)cc1 (centres unmarked) | SLC6A2 | transporter uptake, inhibitor | HEK293 | 1 µM | 84.1 |
| CCN1CCN(Cc2ccc(NC(=O)c3ccc(C)c(Oc4ccnc5[nH]ccc45)c3)cc2C(F)(F)F)CC1 | Serine/threonine-protein kinase 10 (STK10, Homo sapiens, UniProt O94804) | target engagement in cells, inhibitor, chemoproteomics | Huh-7 | 10 µM | -64.9 |
| Nc1ncnc2c1ncn2C1OC(COP(=O)(O)OP(=O)(O)O)C(O)C1O (centres unmarked) | DNA dC->dU-editing enzyme APOBEC-3B | enzyme activity, inhibitor, fluorescence | – | 100 µM | 41.8 |
| O=C(Oc1ccc2c(=O)c(-c3ccccc3Cl)c(C(F)(F)F)oc2c1)c1cccs1 | FPR1 | calcium signal, antagonist | – | 50 µM | 100 |
| O=C(O)C1OC(Oc2cc(O)c3c(=O)cc(-c4ccc(O)cc4)oc3c2)C(O)C(O)C1O (centres unmarked) | DNA dC->dU-editing enzyme APOBEC-3B | enzyme activity, inhibitor, fluorescence | – | 100 µM | 41.2 |
| Clc1ccc(C(c2ccc(Cl)cc2)c2nnnn2CCCCN2CCC(c3ccccc3)CC2)cc1 | SLC6A2 | transporter uptake, inhibitor | HEK293 | 1 µM | 34 |
| CC(CCC(=O)NCC(=O)O)C1CCC2C3C(O)CC4CC(O)CCC4(C)C3CC(O)C12C (centres unmarked) | DNA dC->dU-editing enzyme APOBEC-3B | enzyme activity, inhibitor, fluorescence | – | 100 µM | 23.7 |
| Nc1c(Cl)cccc1C(=O)Nc1ccccc1C(=O)O | srtA (Staphylococcus aureus, UniProt Q2FV99) | enzyme activity, inhibitor | – | 200 µM | 100 |
| Cc1c(COc2c(F)cc(F)cc2F)c2c(n1C)C(=O)C=C(NCCCN)C2=O | NQO2 | cell-free assay, inhibitor | – | 1 µM | 97 |
| Cc1oc2cc(OC(=O)c3ccco3)ccc2c(=O)c1-c1ccccc1 | FPR1 | calcium signal, antagonist | – | 50 µM | 100 |
| c1ccc(CCC2CCN(CCCCn3nnnc3C(c3ccccc3)c3ccccc3)CC2)cc1 | SLC6A2 | transporter uptake, inhibitor | HEK293 | 1 µM | 82.8 |
| COc1ccccc1-c1c(C(F)(F)F)oc2cc(OC(=O)c3ccco3)ccc2c1=O | FPR1 | calcium signal, antagonist | – | 50 µM | 100 |
| O=C1N=C(N2CCCCN2)S/C1=C\c1ccc(F)cc1O | MC4R | ligand displacement, radioligand | – | 10 µM | < 10 |
| COc1ccccc1-c1c(C)oc2cc(OC(=O)c3ccco3)ccc2c1=O | FPR1 | calcium signal, antagonist | – | 50 µM | 100 |
| Cc1ccc(Nc2nccc(N(C)c3ccc4c(C)n(C)nc4c3)n2)cc1S(N)(=O)=O | Serine/threonine-protein kinase Chk2 (CHEK2, Homo sapiens, UniProt O96017, I157T) | enzyme activity, inhibitor | – | 0.3 µM | -1 |
